In ChEMBL document CHEMBL1135512 (J Med Chem, 2002):

Key:
[1] = Cytotoxicity against Chinese hamster ovary cells; type: cell-based, Cricetulus griseus
Procedure, shortened: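 Cells were then exposed to graded drug concentrations for 48 h at 37 °C, 5% CO2. MTT (1 mg/mL in PBS) was added for 3 h, and formazan was dissolved in DMSO and read at 570/630 nm. IC50 came from nonlinear regression versus drug-free wells.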

[2] = In vitro hemolytic concentration on uninfected erythrocytes.; type: functional, Homo sapiens
Procedure, shortened: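 Washed A+ human erythrocytes were held at 1.5% hematocrit in RPMI 1640 with 10% human serum, 25 mM HEPES and 25 mM NaHCO3. Drug (2 mM to 1 μM final, triplicate) was added for 42 h at 37 °C under 10% O2/6% CO2. Released hemoglobin in supernatant was measured with TMB/H2O2 at 455 nm. HC50 is relative to 5% saponin lysis, by nonlinear regression.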

Plasmodium falciparum [3] = assay: In vitro inhibitory activity against multidrug-resistant Plasmodium falciparum W2 Indochina; type: functional, organism-based
Procedure, shortened: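 Clone W2 (Indochina), sorbitol-synchronized, was grown in RPMI 1640 with 10% human serum, 25 mM HEPES and 25 mM NaHCO3, at final parasitemia 0.5% and hematocrit 1.5%. The drug was present for 48 h at 37 °C under 10% O2/6% CO2/84% N2. Growth was read as 3H-hypoxanthine uptake (1 μCi/well). IC50 came from nonlinear regression of log-dose/response as the geometric mean with 95% CI.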

Plasmodium falciparum [4] = assay: Percent reversal against Plasmodium falciparum W2 at 1 uM DEEA; type: functional
[5] = Partition coefficient (logP); type: physicochemical; details: octanol/water
[6] = Partition coefficient (logD7.0); type: physicochemical; details: octanol/water, pH 7
[7] = Dissociation constant (pKa); type: physicochemical
Plasmodium falciparum [8] = assay: Accumulation coefficient of chloroquine at 1 um-10 uM of DEEA against Plasmodium falciparum W2;Range is from 14-15; type: functional
Procedure, shortened: (§1)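 W2 infected erythrocytes were suspended in RPMI 1640 with 25 mM HEPES and 25 mM NaHCO3 (2% parasitemia, 2% hematocrit). They were mixed over silicone oil with buffer holding [3H]CQ (26 Ci/mmol) plus DEEA at 1 or 10 μM. Incubation was 1 h at 37 °C under 10% O2/6% CO2/84% N2, followed by 1 min centrifugation. Ratio = parasite [3H]CQ (infected minus uninfected cells) / same-volume buffer.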

Plasmodium falciparum [9] = assay: Concentration required to reduce chloroquine IC50 by 50%; type: functional, organism-based
Procedure, shortened: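 Synergy isotopic microtest on sorbitol-synchronized W2 (Indochina) and 3D7 in RPMI 1640 with 10% human serum, HEPES/NaHCO3, parasitemia 0.5%, hematocrit 1.5%. CQ was combined with subinhibitory fixed DEEA concentrations, and 3H-hypoxanthine was added for 48 h at 37 °C under 10% O2/6% CO2/84% N2. Reversal IC50 is the DEEA concentration halving CQ IC50, found by nonlinear regression of log-dose/IC50.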

Plasmodium falciparum [10] = assay: Accumulation coefficient of chloroquine at 1 uM-10 uM of DEEA against Plasmodium falciparum W2; Range is from 14-56; type: functional; procedure, shortened: as §1
Plasmodium falciparum [11] = assay: Accumulation coefficient of chloroquine at 1 uM -10 uM of DEEA against Plasmodium falciparum W2; Range is from 15-101; type: functional; procedure, shortened: as §1
Plasmodium falciparum [12] = assay: Accumulation coefficient of chloroquine at 1 uM-10 uM of DEEA against Plasmodium falciparum W2; Range is from 16-71; type: functional; procedure, shortened: as §1
Plasmodium falciparum [13] = assay: Accumulation coefficient of chloroquine at 1 uM-10 uM of DEEA against Plasmodium falciparum W2; Range is from 19-23; type: functional; procedure, shortened: as §1
Plasmodium falciparum [14] = assay: Percent reversal against Plasmodium falciparum W2 at 1 uM DEEA
Plasmodium falciparum [15] = assay: Accumulation coefficient of chloroquine at 1 uM-10 uM of DEEA against Plasmodium falciparum W2; type: functional; procedure, shortened: as §1
Plasmodium falciparum [16] = assay: Accumulation coefficient of chloroquine at 1 uM-10 uM of DEEA against Plasmodium falciparum W2; Range is from 61-242; type: functional; procedure, shortened: as §1
Plasmodium falciparum [17] = assay: Accumulation coefficient of chloroquine at 1 uM-10 uM of DEEA against Plasmodium falciparum W2; Range is from 62-63; type: functional
[18] = pKa of the compound; type: physicochemical
Plasmodium falciparum [19] = assay: Accumulation coefficient of chloroquine at 1 uM-10 uM of DEEA against Plasmodium falciparum W2; Range is from 50-159; type: functional; procedure, shortened: as §1
Plasmodium falciparum [20] = assay: Accumulation coefficient of chloroquine at 1 uM-10 uM of DEEA against Plasmodium falciparum W2; Range is from 18-16; type: functional
Plasmodium falciparum [21] = assay: Accumulation coefficient of chloroquine at 1 uM-10 uM of DEEA against Plasmodium falciparum W2;Range is from 30-32; type: functional; procedure, shortened: as §1
Plasmodium falciparum [22] = assay: Accumulation coefficient of chloroquine at 1 uM-10 um of DEEA against Plasmodium falciparum W2;Range is from 112-298; type: functional; procedure, shortened: as §1

| SMILES | Cytotoxicity [1] [µM] | HC50 [2] [µM] | IC50 (Plasmodium falciparum [3]; Plasmodium falciparum) [µM] | Reversal (Plasmodium falciparum [4]) [%] | logP ([5]; read-out: logP) | logD ([6]; read-out: logD) | pKa [7] | IC50 (Plasmodium falciparum [9]; Plasmodium falciparum) [µM] | also measured |
| --- | --- | --- | --- | --- | --- | --- | --- | --- | --- |
| CC1C2c3ccccc3C(c3ccccc32)C1C(=O)Nc1ccccn1 (configuration not stated) | 205 | 1827 | 302 | 0 | 4.17 | 4.16 | 5.27 | – | Accumulation coefficient (Plasmodium falciparum [8]): 15 |
| CN(C)CC1C2c3ccccc3C(c3ccccc32)C1CO (configuration not stated) | > 2000 | >2000 | 36 | 66 | 2.82 | 0.96 | 8.86 | 0.6 | Accumulation coefficient (Plasmodium falciparum [10]): 56 |
| CC1C2c3ccccc3C(c3ccccc32)C1C(=O)Nc1ccncc1 (configuration not stated) | > 500 | >2000 | 833 | 21 | 3.85 | 3.85 | 5.27 | 1490 | Accumulation coefficient (Plasmodium falciparum [11]): 101 |
| CN(C)CCNC1CC2c3ccccc3C1c1ccccc12 (configuration not stated) | 695 | 644 | 8 | 63 | 3.17 | -1.5 | 9.48 | 0.8 | Accumulation coefficient (Plasmodium falciparum [12]): 71 |
| CC1C2c3ccccc3C(c3ccccc32)C1C(=O)/N=C/N(C)C (configuration not stated) | > 2000 | >2000 | 51 | 0 | 3.26 | 3.26 | – | 40 | Accumulation coefficient (Plasmodium falciparum [13]): 23 |
| CC1C2c3ccccc3C(c3ccccc32)C1C(N)=O (configuration not stated) | > 2000 | >2000 | 41 | – | 2.89 | 2.89 | -0.89 | 20 | Reversal (Plasmodium falciparum [14]): 0%; Accumulation coefficient (Plasmodium falciparum [15]): 22 |
| CN(C)CC1=C(CN(C)C)C2c3ccccc3C1c1ccccc12 | 920 | >2000 | 2.5 | 55 | 3.34 | 1.26 | 8.66 | 0.8 | Accumulation coefficient (Plasmodium falciparum [16]): 242 |
| CCOC(=O)C1C2c3ccccc3C(c3ccccc32)C1N(C)C (configuration not stated) | > 2000 | >2000 | 34 | 0 | 3.6 | 3 | 7.48 | 3.1 | Accumulation coefficient (Plasmodium falciparum [17]): 63 |
| NCC1C2c3ccccc3C(c3ccccc32)C1CN (configuration not stated) | 465 | >2000 | 8 | 7 | – | – | – | 12.5 | pKa [18]: 10.1; logP [5]: 1.89; logD [6]: -3.27; Accumulation coefficient (Plasmodium falciparum [19]): 159 |
| CN(C)C1C2c3ccccc3C(c3ccccc32)C1C(=O)O (configuration not stated) | > 2000 | >2000 | > 50 | 0 | 2.7 | 0.1 | 8.3 | > 100 | Accumulation coefficient (Plasmodium falciparum [20]): 18 |
| CN(C)C(=O)C1C2c3ccccc3C(c3ccccc32)C1C(=O)N(C)C (stereo in doubt; 17) | 1558 | >2000 | – | 3 | 1.7 | 1.7 | -1.34 | 9 | IC50 (Plasmodium falciparum [3]): 12.4 µM; Accumulation coefficient (Plasmodium falciparum [21]): 32 |
| CN(C)CC1C2c3ccccc3C(c3ccccc32)C1CN(C)C (stereo in doubt; 19) | > 2000 | – | – | 80 | – | – | – | – | IC50 (Plasmodium falciparum [9]): 0.4 µM; IC50 (Plasmodium falciparum [3]): 4 µM; Accumulation coefficient (Plasmodium falciparum [22]): 298 |
